Source: ChEMBL document CHEMBL1123282, “Antiinflammatory activity of substituted 6-hydroxypyrimido[2,1-f]purine-2,4,8(1H,3H,9H)-triones. Atypical nonsteroidal antiinflammatory agents” (J Med Chem, 1986)
Values belong to the compound of their own block, whether it stands above or below them.

Tests used:
[1] = Plasma level data at a dose of 36 mg/kg, iv after 1 hr; format: ADME, organism-based; parameters: dose 36 mg/kg, route intravenous; settings: read-out: Plasma level
Procedure, shortened: (§1)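 Male Lewis rats get a single iv or oral dose of the sodium salt, suspended in 0.4% (w/v) methyl cellulose. Plasma drug levels are measured by HPLC at the timed points and given as mean ± SD, n = 3.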

Rattus norvegicus [2] = test: Compound was tested in vivo for antiinflammatory activity against chronic adjuvant arthritic rat by therapeutic percentage inhibition 1 degree paw after peroral administration of 30 mg/kg of dose; format: functional
Rattus norvegicus [3] = species on record: Rattus norvegicus; test: Delayed Type hypersensitivity (DTH) is measured by increase in ear thickness 24 hours after antigen injection into pinna (10E-3); format: functional
[4] = Plasma level data at a dose of 36 mg/kg, po after 6 hr; format: ADME, organism-based; parameters: dose 36 mg/kg, route oral; settings: read-out: Plasma level
Procedure, shortened: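 Male Lewis rats given a single po dose of the sodium salt suspended in 0.4% (w/v) methyl cellulose. Plasma drug levels measured by HPLC at set times up to 12 h; values are mean ± SD, n = 3.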

Rattus norvegicus [5] = test: Compound was tested for intestinal ulcerogenic effect in rats, activity expressed as lesion score at a dose of 30 mg/kg; format: functional
Procedure, shortened: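 Normal fed rats were gavaged once daily for three consecutive days at 10–300 mg/kg and killed 24 h after the last dose. Intestines were examined for ulcers, recording incidence per group of 8 and a lesion score (±SE).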

Rattus norvegicus [6] = test: Compound was tested for gastric ulcerogenic effect in rats, activity expressed as lesion length at a dose of 30 mg/kg
Rattus norvegicus [7] = species on record: Rattus norvegicus; test: Delayed Type hypersensitivity (DTH) is measured by increase in ear thickness 24 hours after antigen injection into pinna 10e-3; format: functional
Rattus norvegicus [8] = test: Compound was tested in vivo for antiinflammatory activity against chronic adjuvant arthritic rat by therapeutic inhibition 1 degree paw after peroral administration of 3 mg/kg of dose; format: functional; settings: route oral
[9] = Plasma level data at a dose of 20mg/kg, po after 2 hr; format: ADME, organism-based; settings: read-out: Plasma level; procedure, shortened: as §1
[10] = Plasma level data at a dose of 20 mg/kg, po after 4 hr; format: ADME, organism-based; parameters: dose 20 mg/kg, route oral; settings: read-out: Plasma level; procedure, shortened: as §1
[11] = Plasma level data at a dose of 20 mg/kg, iv after 12 hr; format: ADME, organism-based; parameters: dose 20 mg/kg, route intravenous; settings: read-out: Plasma level; procedure, shortened: as §1

concentration at 1 h [1]: 107000 ng/mL
concentration at 6 h [4]: 21000 ng/mL
Structure (SMILES): CCCc1c(O)n(Cc2ccc(F)cc2)c2nc3c(c(=O)n(C)c(=O)n3C)n2c1=O
inhibition in vivo at 30 mg/kg (Rattus norvegicus [2]; Rattus norvegicus, po): 47%
Inhibition (Rattus norvegicus [2]; route oral, 30 mg/kg): 47%
DTH (Rattus norvegicus [3]): 34.1 10e-3mm

Structure (SMILES): CC(C)=CCc1c(O)n(Cc2ccc(F)cc2)c2nc3c(c(=O)n(C)c(=O)n3C)n2c1=O
Lesion length (Rattus norvegicus [5]): 0 mm rat-1
Length (Rattus norvegicus [6]): 0.1 mm rat-1
DTH (Rattus norvegicus [7]): 47.3 10e-3mm

concentration at 2 h [9]: 21900 ng/mL
concentration at 4 h [10]: 39000 ng/mL
concentration at 12 h [11]: 10600 ng/mL
Structure (SMILES): CC(C)=CCc1c(O)n(Cc2ccccc2)c2nc3c(c(=O)n(C)c(=O)n3C)n2c1=O
inhibition in vivo at 3 mg/kg (Rattus norvegicus [8]): 22%
